We go through 26 compounds from ChEMBL document CHEMBL1123654, “Synthesis of N-(3,6-dihydro-1(2H)-pyridinyl)benzamides with hyperglycemic-hypoglycemic activity” (J Med Chem, 1987).

Data set [1] has as its system Rattus norvegicus. The data set is described as follows: Hyperglycemic activity and change in blood glucose concentration was reported 2 hours after administration of 100 mg/Kg perorally. The class given is functional. Summed up:
(§1)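 Overnight-fasted rats dosed orally at 100 mg/kg as a suspension in 1% tragacanth in distilled water. Tail capillary blood sampled at 0, 2 and 4 h after dosing. Serum glucose measured by spectrophotometry of enzymatically produced NADH2. Change is expressed relative to time zero as mean ± SEM of four animals; plus means a rise, minus a fall; p<0.05 marks significance.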

Data set [2] in a line: Partition coefficient (logP). It is filed as physicochemical. The settings on record: octanol/water. Summed up: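 Partition coefficient calculated as P = C(octanol)/C(H2O), using the method of Fujita et al.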
The subject of data set [3] is Rattus norvegicus. Put plainly: Hyperglycemic activity and change in blood glucose concentration was reported 4 hours after administration (100 mg/Kg perorally). It is filed as functional. Put shortly: as §1
In data set [4] the test system is Rattus norvegicus. Put plainly: Hyperglycemic activity and change in blood glucose concentration was reported 2 hours after administration of 100 mg/Kg perorally. It is filed as functional. Put shortly: as §1
Data set [5] has as its system Rattus norvegicus. Put plainly: Hyperglycemic activity and change in blood glucose concentration was reported 4 hours after administration of 100 mg/Kg perorally. The class given is functional. Summed up:
as §1

A word on the logP: it is a log measure of how a compound divides between an organic and an aqueous phase. High values mean higher lipophilicity, low ones lower lipophilicity. As for `O=C(NN1CCC=C(F)C1)c1ccccc1`, the Change in data set [1] is recorded as 64%; in data set [3], 42%. In data set [2], the logP is 1.27.

As for `COC(=O)CCC1=CCN(NC(=O)c2ccccc2)CC1`, the Change in data set [1] and in data set [3] was -9% throughout. In addition, in data set [2], the lipophilicity (logP) was 0.949.

For the compound `COC(=O)CCC1=CCCN(NC(=O)c2ccccc2)C1`, the Change in data set [1] is -2%; in data set [3] it was 6%. In addition, the logP in data set [2] was 0.74.

Regarding `CC1=CCN(NC(=O)c2ccccc2)CC1`, the values for the Change in data set [1] and in data set [3] were 48% and 43%, respectively. In data set [2], this compound had a logP of 1.2.

Regarding `CC(=O)OCCCC1=CCN(NC(=O)c2ccccc2)CC1`, the values for the Change in data set [1] and in data set [3] were 2% and 3%, respectively. Besides, in data set [2], the logP is 1.52.

Consider `O=C(NN1CCC=CC1=O)c1ccccc1`, for which the values for the Change in data set [1] and in data set [3] were 1% and 4%, respectively. In addition, the logP in data set [2] was 1.17.

Regarding `CC(O)C1=CCN(NC(=O)c2ccccc2)CC1` (stereo unspecified), the Change is given as -10% in data set [1] and -5% in data set [3]. In data set [2], this compound gave a logP of 0.0414.

`O=C(NN1CC=CCC1)c1ccccc1`: the Change is reported as 78% in data set [1] and 50% in data set [3].

Turning to `O=C(NN1CC=C(CCCO)CC1)c1ccccc1`, the results for the Change in data set [1] and in data set [3] were 4% and -6%, respectively. Moreover, in data set [2], the logP is 1.22.

On to `O=C(O)CCC1=CCN(NC(=O)c2ccccc2)CC1`, for which the figures for the Change in data set [1] and in data set [3] were -4% and 7%, respectively. This compound yielded a logP in data set [2] of 1.

With `CC(O)C1=CCCN(NC(=O)c2ccccc2)C1` (stereo unspecified), the Change in data set [1] is -8%; in data set [3], -16%. This compound showed a logP in data set [2] of 0.447.

Regarding `CC1CC=CCN1NC(=O)c1ccccc1` (stereo unspecified), the Change is 12% in data set [1] and 16% in data set [3]. The logP in data set [2] is 0.699.

Take `CC1=C(C)CN(NC(=O)c2ccccc2)CC1`: the Change is listed as 27% in data set [1] and 20% in data set [3]. Further, the logP in data set [2] was 1.35.

Take `COCCCC1=CCCN(NC(=O)c2ccccc2)C1`: the results for the Change in data set [1] and in data set [3] were -10% and -11%, respectively. Further, in data set [2], the logP was 0.908.

On to `CC(=O)C1=CCCN(NC(=O)c2ccccc2)C1`, for which the figures for the Change in data set [1] and in data set [3] were -5% and -17%, respectively. Besides, the logP in data set [2] was -0.0969.

`COC1=CCN(NC(=O)c2ccccc2)CC1`: in data set [2], the logP was 1.16. Moreover, the Change in data set [4] stood at 5%; in data set [5], 7%.

Consider `O=C(NN1CCC=C(CCCO)C1)c1ccccc1`, for which the Change in data set [1] is reported as -2%; in data set [3] it was -6%. The compound also showed a logP in data set [2] of 1.12.

Turning to `O=C(NN1CC=C(CO)CC1)c1ccccc1`, the Change in data set [1] was -10%; in data set [3], -14%. Also, the logP in data set [2] is 0.643.

`CC1=CCCN(NC(=O)c2ccccc2)C1`: the Change is 124% in data set [1] and 116% in data set [3]. Further, the logP in data set [2] was 1.37.

Turning to `COC1=CCCN(NC(=O)c2ccccc2)C1`, the logP in data set [2] was 1.62. Also, the Change in data set [4] was -7%; in data set [3] it was -9%.

On to `CC(=O)OCCCC1=CCCN(NC(=O)c2ccccc2)C1`, for which the values for the Change in data set [1] and in data set [3] were -8% and 7%, respectively. For the same compound, in data set [2], the logP is 1.49.

Turning to `CC(=O)C1=CCN(NC(=O)c2ccccc2)CC1`, the figures for the Change in data set [1] and in data set [3] were -12% and -19%, respectively. Also, in data set [2], the logP is 0.38.

As for `O=C(O)CCC1=CCCN(NC(=O)c2ccccc2)C1`, the figures for the Change in data set [1] and in data set [3] were -14% and -4%, respectively. In data set [2], the logP was 1.18.

As to `COCCCC1=CCN(NC(=O)c2ccccc2)CC1`, the Change in data set [1] is recorded as 1%; in data set [3], -9%. This compound had a logP in data set [2] of 1.49.

`C=C1C=CCN(NC(=O)c2ccccc2)C1` showed a logP in data set [2] of 1.37. Besides, the results for the Change in data set [4] and in data set [3] were 5% and 4%, respectively.

Turning to `CCCNC(=O)NS(=O)(=O)c1ccc(Cl)cc1` [CHLORPROPAMIDE], the Change in data set [4] is recorded as -42%; in data set [3] it was -38%.
